Laboratory results taken from ChEMBL document CHEMBL1137414, “3'-Substituted 7-halogenoindirubins, a new class of cell death inducing agents” (J Med Chem, 2006).

What was measured:
[1] = Inhibition of starfish CDK1/cyclin B in presence of 15 uM ATP; design: species or system Marthasterias glacialis
[2] = target: Cyclin-dependent kinase 5/CDK5 activator 1 (Homo sapiens, UniProt Q00535); test: (§1) Inhibition of mammalian CDK5/p25; assay type: protein-complex assay
Outline: (§2)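 Recombinant CDK5 and p25, each expressed in E. coli as GST fusions and affinity-purified on glutathione agarose, mixed in equal amounts. Phosphate incorporation onto P81 paper read by scintillation counting, blank subtracted. Activity taken as % of uninhibited. IC50 from dose-response curves.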

SH-SY5Y [3] = test: Survival of human SH-SY5Y cells at 25 uM by MTS reduction assay; assay type: functional, cell-based; conditions: for viability at 25 µM: Homo sapiens, SH-SY5Y, read-out: Survival
Outline: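 Viability was read by MTS reduction and expressed as percent of untreated cells, as the average ± SE of three independent measurements, representative of two independent experiments.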

[4] = target: Cyclin-dependent kinase 5/CDK5 activator 1 (Homo sapiens, UniProt Q00535+Q15078); test: as §1; assay type: protein-complex assay; outline: as §2
Chain of Cyclin-dependent kinase 5/CDK5 activator 1 (Homo sapiens, UniProt Q00535+Q15078) (Q00535 whole entry): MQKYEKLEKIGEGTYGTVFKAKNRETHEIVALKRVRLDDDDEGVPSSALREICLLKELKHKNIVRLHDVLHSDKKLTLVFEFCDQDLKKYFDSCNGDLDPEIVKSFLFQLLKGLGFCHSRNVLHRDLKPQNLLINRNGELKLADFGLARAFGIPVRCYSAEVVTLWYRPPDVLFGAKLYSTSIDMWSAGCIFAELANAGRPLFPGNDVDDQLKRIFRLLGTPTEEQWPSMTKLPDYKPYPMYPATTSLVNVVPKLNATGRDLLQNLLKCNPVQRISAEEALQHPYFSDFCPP
Chain of Cyclin-dependent kinase 5/CDK5 activator 1 (Homo sapiens, UniProt Q00535+Q15078) (Q15078 whole entry): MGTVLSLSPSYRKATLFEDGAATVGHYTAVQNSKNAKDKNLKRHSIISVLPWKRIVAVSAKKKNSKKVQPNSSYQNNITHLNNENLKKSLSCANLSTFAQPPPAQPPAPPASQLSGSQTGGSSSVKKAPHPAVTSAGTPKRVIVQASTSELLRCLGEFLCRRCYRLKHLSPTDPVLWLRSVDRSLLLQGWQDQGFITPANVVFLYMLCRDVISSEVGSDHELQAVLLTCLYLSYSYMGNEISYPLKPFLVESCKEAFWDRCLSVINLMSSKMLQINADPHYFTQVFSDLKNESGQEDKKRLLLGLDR

SH-SY5Y [5] = test: Survival of human SH-SY5Y cells after 24 hrs by MTS reduction assay; assay type: functional, cell-based
SH-SY5Y [6] = test: Survival of human SH-SY5Y cells after 48 hrs by MTS reduction assay; assay type: functional, cell-based
SH-SY5Y [7] = test: Death of human SH-SY5Y cells at 25 uM after 48 hrs by LDH release assay; assay type: functional
Outline: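 SH-SY5Y human neuroblastoma cells were grown in DMEM with 2 mM L-glutamine, antibiotics and 10% FCS at 37 °C under 5% CO2. […] Lactate dehydrogenase release was measured 48 h after addition and expressed as percent cell death.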

SH-SY5Y [8] = test: Death of human SH-SY5Y cells in absence of 20 uM Q-VD-OPh by MTS reduction assay; assay type: functional, cell-based; conditions: Homo sapiens, SH-SY5Y; read-out: IC50
SH-SY5Y [9] = test: Death of human SH-SY5Y cells in presence of 20 uM Q-VD-OPh by MTS reduction assay; assay type: functional, cell-based; conditions: Homo sapiens, SH-SY5Y

Chain of Cyclin-dependent kinase 5/CDK5 activator 1 (Homo sapiens, UniProt Q00535) (Q00535 whole entry, the tested form may be a part): as the sequence (Q00535 whole entry) above
Chain of Cyclin-dependent kinase 5/CDK5 activator 1 (Homo sapiens, UniProt Q00535) (Q15078 whole entry, further chain, the tested form may be a part): as the sequence (Q15078 whole entry) above

| SMILES | IC50 [1] | IC50 [2] | viability at 25 µM (SH-SY5Y [3]) | further results |
| --- | --- | --- | --- | --- |
| CC(=O)O/N=C1/C(c2c(O)[nH]c3c(F)cccc23)=Nc2ccccc21 | 15 µM | > 100 µM | 39% | – |
| Cn1c(O)c(-c2[nH]c3ccccc3c2N=O)c2cccc(Br)c21 | > 100 µM | > 100 µM | 84% | – |
| Oc1[nH]c2c(Br)cccc2c1C1=Nc2ccccc2/C1=N\OCCN1CCOCC1 | – | – | – | IC50 [4]: > 10 µM; Survival (SH-SY5Y [3]): 98% |
| Cn1c(O)c(C2=Nc3ccccc3C2=O)c2cccc(F)c21 | > 10 µM | > 100 µM | 101% | – |
| Cn1c(O)c(-c2[nH]c3ccccc3c2N=O)c2cccc(Cl)c21 | > 100 µM | > 100 µM | 94% | – |
| O=Nc1c(-c2c(O)[nH]c3c(I)cccc23)[nH]c2ccccc12 | 66 µM | 77 µM | 64% | – |
| Cn1c(O)c(C2=Nc3ccccc3/C2=N\OCCn2ccnc2)c2cccc(Br)c21 | > 10 µM | > 10 µM | 85% | – |
| O=C1Nc2ccc(Br)cc2/C1=C1/Nc2ccccc2/C1=N\O [INDIRUBIN 2] | 0.045 µM | 0.028 µM | 13% | IC50 (SH-SY5Y [5]; Homo sapiens, SH-SY5Y, 24 h): 18 µM; IC50 (SH-SY5Y [6]; Homo sapiens, SH-SY5Y, 48 h): 12 µM; Activity (SH-SY5Y [7]): 59%; IC50 (SH-SY5Y [8]): 13 µM; IC50 (SH-SY5Y [9]): 23 µM |
| CO/N=C1/C(c2c(O)n(C)c3c(Cl)cccc23)=Nc2ccccc21 | > 10 µM | > 100 µM | 99% | – |
| Cn1c(O)c(C2=Nc3ccccc3/C2=N\OCCBr)c2cccc(Br)c21 | > 10 µM | > 10 µM | 99% | – |
| Cn1c(O)c(C2=Nc3ccccc3C2=O)c2ccccc21 | 100 µM | – | 98% | – |
| O=C1Nc2cc(Br)ccc2/C1=C1/Nc2ccccc2/C1=N\O [6BIO] | – | – | 5% | Activity (SH-SY5Y [7]): 80% |
| CO/N=C1/C(c2c(O)[nH]c3c(Cl)cccc23)=Nc2ccccc21 | > 10 µM | > 100 µM | 97% | – |
| CCN(CC)CCO/N=C1/C(c2c(O)n(C)c3c(Br)cccc23)=Nc2ccccc21 | – | – | – | IC50 [4]: > 10 µM; Survival (SH-SY5Y [3]): 83% |
| O=C1C(c2c(O)[nH]c3c(I)cccc23)=Nc2ccccc21 | > 10 µM | > 100 µM | 96% | – |
| CC(=O)O/N=C1/C(c2c(O)n(C)c3c(Br)cccc23)=Nc2ccccc21 | 70 µM | > 100 µM | 95% | – |
| O=C1C(c2c(O)[nH]c3c(F)cccc23)=Nc2ccccc21 | 10 µM | ≥ 10 µM | 70% | – |
| CC(=O)O/N=C1/C(c2c(O)[nH]c3c(Br)cccc23)=Nc2ccccc21 | > 100 µM | > 100 µM | 61% | – |
| O=Nc1c(-c2c(O)[nH]c3ccccc23)[nH]c2ccccc12 [INDIRUBIN-3-MONOXIME] | – | – | 27% | IC50 (SH-SY5Y [5]; Homo sapiens, SH-SY5Y, 24 h): > 25 µM; IC50 (SH-SY5Y [6]; Homo sapiens, SH-SY5Y, 48 h): 12 µM; Activity (SH-SY5Y [7]): 33%; IC50 (SH-SY5Y [8]): 13 µM; IC50 (SH-SY5Y [9]): > 25 µM |
| Cn1c(O)c(-c2[nH]c3ccccc3c2N=O)c2ccccc21 | 73 µM | – | 100% | – |
| CO/N=C1/C(c2c(O)n(C)c3c(F)cccc23)=Nc2ccccc21 | > 10 µM | > 100 µM | 107% | – |
| CCN(CC)CCO/N=C1/C(c2c(O)[nH]c3c(Br)cccc23)=Nc2ccccc21 | – | – | – | IC50 [4]: > 10 µM; Survival (SH-SY5Y [3]): 49% |
| CCN(CC)CCO/N=C1/C(c2c(O)[nH]c3c(Br)cccc23)=Nc2ccccc21.Cl (stereo in doubt; 13ls) | – | – | – | IC50 [4]: > 10 µM; Survival (SH-SY5Y [3]): 72% |
| Cn1c(O)c(C2=Nc3ccccc3C2=O)c2cccc(Br)c21 | 100 µM | > 100 µM | 98% | – |
| CO/N=C1/C(c2c(O)[nH]c3c(F)cccc23)=Nc2ccccc21 | > 10 µM | > 100 µM | 105% | – |
| CO/N=C1/C(c2c(O)n(C)c3c(I)cccc23)=Nc2ccccc21 | > 10 µM | > 100 µM | 99% | – |
| Cn1c(O)c(-c2[nH]c3ccccc3c2N=O)c2cccc(F)c21 | > 100 µM | > 100 µM | 99% | – |

| SMILES | IC50 [1] | IC50 [2] | viability at 25 µM (SH-SY5Y [3]) | further results |
| --- | --- | --- | --- | --- |
| Oc1[nH]c2c(Br)cccc2c1C1=Nc2ccccc2/C1=N\OCCN1CCCC1 | – | – | – | IC50 [4]: > 10 µM; Survival (SH-SY5Y [3]): 13%; IC50 (SH-SY5Y [5]; sh-sy5y): 3.6 µM; IC50 (SH-SY5Y [6]; sh-sy5y): 2.3 µM; Activity (SH-SY5Y [7]): 14%; IC50 (SH-SY5Y [8]): 2 µM; IC50 (SH-SY5Y [9]): > 25 µM |
| CCN(CC)C(=O)O/N=C1/C(c2c(O)[nH]c3c(Br)cccc23)=Nc2ccccc21 | > 100 µM | > 100 µM | 106% | – |
| Oc1[nH]c2c(Br)cccc2c1C1=Nc2ccccc2/C1=N\OCCn1ccnc1 | – | – | – | IC50 [4]: > 10 µM; Survival (SH-SY5Y [3]): 59% |
| CC(=O)O/N=C1/C(c2c(O)[nH]c3c(I)cccc23)=Nc2ccccc21 | > 10 µM | > 100 µM | 67% | – |
| CO/N=C1/C(c2c(O)n(C)c3c(Br)cccc23)=Nc2ccccc21 | > 100 µM | > 100 µM | 100% | – |
| CC(=O)O/N=C1/C(c2c(O)n(C)c3c(Cl)cccc23)=Nc2ccccc21 | > 10 µM | > 100 µM | 96% | – |
| Oc1[nH]c2c(Br)cccc2c1C1=Nc2ccccc2/C1=N\OCCBr | > 100 µM | 25 µM | 87% | – |
| Cl.Oc1[nH]c2c(Br)cccc2c1C1=Nc2ccccc2/C1=N\OCCN1CCOCC1 | > 100 µM | > 10 µM | – | Survival (SH-SY5Y [3]): 76% |
| CO/N=C1/C(c2c(O)[nH]c3c(I)cccc23)=Nc2ccccc21 | > 10 µM | > 100 µM | 84% | – |
| CO/N=C1/C(c2c(O)[nH]c3c(Br)cccc23)=Nc2ccccc21 | > 100 µM | > 100 µM | 97% | – |
| Cn1c(O)c(-c2[nH]c3ccccc3c2N=O)c2cccc(I)c21 | > 100 µM | > 100 µM | 74% | – |
| Cn1c(O)c(C2=Nc3ccccc3C2=O)c2cccc(Cl)c21 | > 10 µM | > 100 µM | 94% | – |
| O=C1C(c2c(O)[nH]c3c(Br)cccc23)=Nc2ccccc21 | > 100 µM | > 100 µM | 92% | – |
| Cn1c(O)c(C2=Nc3ccccc3/C2=N\OCCN2CCOCC2)c2cccc(Br)c21 | – | – | – | IC50 [4]: > 10 µM; Survival (SH-SY5Y [3]): 98% |
| O=C1Nc2ccccc2/C1=C1/Nc2ccccc2C1=O [INDIRUBIN] | – | – | 104% | – |
| CN(C)CCO/N=C1/C(c2c(O)n(C)c3c(Br)cccc23)=Nc2ccccc21 | – | – | – | IC50 [4]: > 10 µM; Survival (SH-SY5Y [3]): 49%; IC50 (SH-SY5Y [5]; sh-sy5y): > 25 µM; IC50 (SH-SY5Y [6]; sh-sy5y): 5.5 µM; Activity (SH-SY5Y [7]): 33%; IC50 (SH-SY5Y [8]): 6.4 µM; IC50 (SH-SY5Y [9]): > 25 µM |
| CO/N=C1\C(c2c(O)[nH]c3ccccc23)=Nc2ccccc21 | 1.4 µM | 0.4 µM | 86% | – |
| O=Nc1c(-c2c(O)[nH]c3c(F)cccc23)[nH]c2ccccc12 | 1.5 µM | 0.51 µM | 46% | – |
| O=C1C(c2c(O)[nH]c3c(Cl)cccc23)=Nc2ccccc21 | > 10 µM | > 100 µM | 92% | – |
| CC(=O)O/N=C1\C(c2c(O)[nH]c3ccccc23)=Nc2ccccc21 | – | 0.7 µM | 36% | – |
| CCN(CC)CCO/N=C1/C(c2c(O)n(C)c3c(Br)cccc23)=Nc2ccccc21.Cl | > 10 µM | > 10 µM | – | Survival (SH-SY5Y [3]): 15%; Activity (SH-SY5Y [7]): 58%; IC50 (SH-SY5Y [8]): 18 µM; IC50 (SH-SY5Y [9]): > 25 µM |
| CC(=O)O/N=C1/C(c2c(O)[nH]c3c(Cl)cccc23)=Nc2ccccc21 | > 10 µM | > 100 µM | 89% | – |
| Cn1c(O)c(C2=Nc3ccccc3C2=O)c2cccc(I)c21 | > 10 µM | > 100 µM | – | Survival (SH-SY5Y [3]; sh-sy5y): 93% |
| CC(=O)O/N=C1/C(c2c(O)n(C)c3c(I)cccc23)=Nc2ccccc21 | > 10 µM | > 100 µM | 82% | – |
| Cl.Cn1c(O)c(C2=Nc3ccccc3/C2=N\OCCN2CCOCC2)c2cccc(Br)c21 | > 10 µM | > 10 µM | 90% | – |
| CC(=O)O/N=C1/C(c2c(O)n(C)c3c(F)cccc23)=Nc2ccccc21 | > 10 µM | > 100 µM | 105% | – |
| CCN(CC)C(=O)O/N=C1/C(c2c(O)n(C)c3c(Br)cccc23)=Nc2ccccc21 | > 10 µM | > 10 µM | 105% | – |
